# Assay results: ChEMBL document CHEMBL4382268, “Glycyrrhetinic acid derivatives containing aminophosphonate ester species as multidrug resistance reversers that block the NF-κB pathway and cell proliferation” (Bioorg Med Chem Lett, 2018); call rule not given here
# Assays:
# L02 = assay: Antiproliferative activity against human HL-7702 cells after 48 hrs by MTT assay; format: functional, cell-based; details: L02, 48 h
# Summary of the method: (§1)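 MTT read-out of antiproliferative activity across cancer lines HepG-2, NCI-H460, MGC-803, A549 and MG-63 and normal liver line HL-7702. IC50 given as mean ± S.D. of three separate experiments, each run in triplicate.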
# [1] = Inhibition of TNF-alpha induced NF-kappaB activation in human A549 cells after 7 hrs by Bright-Glo luciferase reporter gene assay; format: cell-based
# Summary of the method: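 A549 cells transiently cotransfected with an NF-κB-Luc reporter and stimulated with TNF-α. Luciferase read-out of inhibition gives IC50, the mean of at least three independent experiments each with triplicates.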
# HepG2 = assay: Antiproliferative activity against human HepG2 cells after 48 hrs by MTT assay; format: functional, cell-based; details: HepG2, 48 h; summary of the method: as §1
# NCI-H460 = assay: Antiproliferative activity against human NCI-H460 cells after 48 hrs by MTT assay; format: functional, cell-based; details: NCI-H460, 48 h; summary of the method: as §1
# MGC-803 = assay: Antiproliferative activity against human MGC803 cells after 48 hrs by MTT assay; format: functional, cell-based; details: MGC-803, 48 h; summary of the method: as §1
# A549 = assay: Antiproliferative activity against human A549 cells after 48 hrs by MTT assay; format: functional, cell-based; details: A549, 48 h; summary of the method: as §1
# MG-63 = assay: Antiproliferative activity against human MG63 cells after 48 hrs by MTT assay; format: functional, cell-based; details: MG-63, 48 h; summary of the method: as §1
# [2] = Homo sapiens, A549, 7 h, read-out: IC50
SMILES,IC50 (L02) [µM],IC50 ([1]; a549),IC50 (HepG2) [µM],IC50 (NCI-H460) [µM],IC50 (MGC-803) [µM],IC50 (A549) [µM],IC50 (MG-63) [µM],"IC50 [1, 2] [µM]"
CCOP(=O)(OCC)C(Nc1ccc(CC(=O)NCCCNC(=O)[C@@]2(C)CC[C@]3(C)CC[C@]4(C)C(=CC(=O)[C@@H]5[C@@]6(C)CC[C@H](O)C(C)(C)[C@@H]6CC[C@]54C)[C@@H]3C2)cc1)c1cccc(OC)c1 (some centres not stated),> 50,Not Active,> 50,> 50,45.2,> 50,46.6,
CC[C@@]1(O)C(=O)OCc2c1cc1n(c2=O)Cc2cc3cc(O)ccc3nc2-1 [HYDROXYCAMPTOTHECIN],10.2,,,10.1,9.71,9.13,10.7,
CCOP(=O)(OCC)C(Nc1ccc(CC(=O)NCCCCNC(=O)[C@@]2(C)CC[C@]3(C)CC[C@]4(C)C(=CC(=O)[C@@H]5[C@@]6(C)CC[C@H](O)C(C)(C)[C@@H]6CC[C@]54C)[C@@H]3C2)cc1)c1cccc(Br)c1 (some centres not stated),> 50,,> 50,> 50,> 50,> 50,> 50,> 30
CCOP(=O)(OCC)C(Nc1ccc(CC(=O)NCCCCNC(=O)[C@@]2(C)CC[C@]3(C)CC[C@]4(C)C(=CC(=O)[C@@H]5[C@@]6(C)CC[C@H](O)C(C)(C)[C@@H]6CC[C@]54C)[C@@H]3C2)cc1)c1ccccc1 (some centres not stated),> 50,,37.1,30.5,36.3,33.2,27.8,25.1
CCOP(=O)(OCC)C(Nc1ccc(CC(=O)NCCCCNC(=O)[C@@]2(C)CC[C@]3(C)CC[C@]4(C)C(=CC(=O)[C@@H]5[C@@]6(C)CC[C@H](O)C(C)(C)[C@@H]6CC[C@]54C)[C@@H]3C2)cc1)c1ccc(Br)cc1 (some centres not stated),> 50,,29.2,25.2,30.9,24.9,24.6,16.3
CCOP(=O)(OCC)C(Nc1ccc(CC(=O)NCCCNC(=O)[C@@]2(C)CC[C@]3(C)CC[C@]4(C)C(=CC(=O)[C@@H]5[C@@]6(C)CC[C@H](O)C(C)(C)[C@@H]6CC[C@]54C)[C@@H]3C2)cc1)c1cccc(Br)c1 (some centres not stated),> 50,Not Active,> 50,> 50,> 50,> 50,> 50,
CCOP(=O)(OCC)C(Nc1ccc(CC(=O)NCCCCNC(=O)[C@@]2(C)CC[C@]3(C)CC[C@]4(C)C(=CC(=O)[C@@H]5[C@@]6(C)CC[C@H](OC(C)=O)C(C)(C)[C@@H]6CC[C@]54C)[C@@H]3C2)cc1)c1ccccc1 (some centres not stated),> 50,,26.3,13.2,15.2,23.1,20.2,13.2
CCOP(=O)(OCC)C(Nc1ccc(CC(=O)NCCCCNC(=O)[C@@]2(C)CC[C@]3(C)CC[C@]4(C)C(=CC(=O)[C@@H]5[C@@]6(C)CC[C@H](OC(C)=O)C(C)(C)[C@@H]6CC[C@]54C)[C@@H]3C2)cc1)c1ccc(Br)cc1 (some centres not stated),> 50,,19.8,10.2,17.4,17.3,19.2,11.1
CCOP(=O)(OCC)C(Nc1ccc(CC(=O)NCCCCNC(=O)[C@@]2(C)CC[C@]3(C)CC[C@]4(C)C(=CC(=O)[C@@H]5[C@@]6(C)CC[C@H](OC(C)=O)C(C)(C)[C@@H]6CC[C@]54C)[C@@H]3C2)cc1)c1cccc(OC)c1 (some centres not stated),> 50,,35.3,27.4,32.9,27.2,36.6,23.4
CCOP(=O)(OCC)C(Nc1ccc(CC(=O)NCCCNC(=O)[C@@]2(C)CC[C@]3(C)CC[C@]4(C)C(=CC(=O)[C@@H]5[C@@]6(C)CC[C@H](OC(C)=O)C(C)(C)[C@@H]6CC[C@]54C)[C@@H]3C2)cc1)c1cccc(Br)c1 (some centres not stated),> 50,,> 50,> 50,> 50,> 50,> 50,> 30
CCOP(=O)(OCC)C(Nc1ccc(CC(=O)NCCCCNC(=O)[C@@]2(C)CC[C@]3(C)CC[C@]4(C)C(=CC(=O)[C@@H]5[C@@]6(C)CC[C@H](O)C(C)(C)[C@@H]6CC[C@]54C)[C@@H]3C2)cc1)c1ccc(F)cc1 (some centres not stated),> 50,,20.2,19.4,18.3,19.8,12.4,6.09
CCOP(=O)(OCC)C(Nc1ccc(CC(=O)NCCCNC(=O)[C@@]2(C)CC[C@]3(C)CC[C@]4(C)C(=CC(=O)[C@@H]5[C@@]6(C)CC[C@H](O)C(C)(C)[C@@H]6CC[C@]54C)[C@@H]3C2)cc1)c1ccc(F)cc1 (some centres not stated),> 50,,29.1,17.3,20.5,17.9,16.5,8.89
